Tested on: HT-29; call rule not given here
Assay: Drug uptake in human HT-29 cells in presence of amino acid transport system L inhibitor BCH
Format: ADME, cell-based
Procedure, shortened: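 Cells were prepared as for the uptake assay and preincubated at 37 °C with inhibitor at 12.5 mmol/L in PBS; controls received PBS. 0.37 MBq [18F]tracer was added and incubated 30 min at 37 °C. Cells were washed cold, lysed and γ-counted. Uptake is given as % of the control group, n = 3.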

## Cl.N[C@H](CCSCCC[18F])C(=O)O
  Drug uptake: Not Active
